{"source": "paper PMC9868102", "about": "(Cell chemical biology, 2023)", "key": {"transglutaminase-2 (TG2)": {"test_system": "transglutaminase-2 (TG2)", "test": "Bio-layer interferometry of α2M-TG2 interaction", "format": "binding", "details": "preliminary efforts"}, "human TG2": {"molecular_target": "T1, human TG2 (Homo sapiens, UniProt P21980)", "T1 sequence (P21980 1-687)": "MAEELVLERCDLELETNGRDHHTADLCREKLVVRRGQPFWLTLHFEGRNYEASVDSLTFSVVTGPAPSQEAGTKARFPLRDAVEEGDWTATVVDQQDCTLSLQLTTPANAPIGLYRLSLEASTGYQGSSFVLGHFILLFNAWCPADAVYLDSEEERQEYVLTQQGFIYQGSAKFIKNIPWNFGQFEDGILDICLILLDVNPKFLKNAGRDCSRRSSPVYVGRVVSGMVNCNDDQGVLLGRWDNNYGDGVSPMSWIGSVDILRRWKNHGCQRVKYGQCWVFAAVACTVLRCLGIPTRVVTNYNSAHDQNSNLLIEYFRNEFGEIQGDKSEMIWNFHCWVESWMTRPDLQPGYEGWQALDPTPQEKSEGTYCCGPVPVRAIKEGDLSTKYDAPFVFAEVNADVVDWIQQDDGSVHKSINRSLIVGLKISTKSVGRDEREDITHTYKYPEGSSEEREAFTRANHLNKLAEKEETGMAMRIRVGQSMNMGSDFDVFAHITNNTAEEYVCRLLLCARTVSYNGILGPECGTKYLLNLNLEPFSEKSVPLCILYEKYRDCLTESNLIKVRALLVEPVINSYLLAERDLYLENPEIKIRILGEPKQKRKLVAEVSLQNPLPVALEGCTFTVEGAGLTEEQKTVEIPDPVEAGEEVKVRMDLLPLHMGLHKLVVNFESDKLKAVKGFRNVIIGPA", "test": "TG2 steady-state kinetics of substrates, wild-type TG2 ± α2M and vs pH", "format": "biochemical", "details": "kcat of AC-PQLPF-NH2", "summary_of_the_method": "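His6-tagged human TG2 from E. coli BL21(DE3) was purified by Ni-NTA and anion exchange, reduced, and desalted into PBS. It was assayed at 1 μM final, ± recombinant human α2M (Expi293F-expressed), with GDH/α-ketoglutarate/NADH coupling in 200 mM MOPS pH 7.2 with 5 mM CaCl2. Substrate was Ac-PQLPF-NH2 unless otherwise specified. Absorbance at 340 nm was followed for 60 min at 25 °C. Steady-state rates came from linear progress-curve slopes; triplicate.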"}, "[1]": {"test_system": "9022 cells (HLA-DQ2 homozygous B-cell line)", "test": "Cell surface presentation by HLA-DQ2 expressing 9022 B cells", "format": "cell-based, human", "details": "100 nM TG2; 150 cells from 2-4 frames of 3-6 replicates", "summary_of_the_method": "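EBV-immortalised HLA-DQ2-homozygous B cells in RPMI with 10% FBS and 1% PenStrep, pelleted, resuspended and left 20 min at 37 °C to adhere on poly-L-lysine-coated glass. Cy5-33mer, α2M and 100 nM recombinant human TG2 (E. coli, His6) added for 2.5 h. Anti-HLA-DQ2 (1:50) then Alexa 488 secondary, each 20 min on ice, fixed, DAPI, confocal. Cells with surface HLA-DQ2/Cy5 overlay scored; 2-4 frames of 3-6 replicates.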"}, "NRK cells": {"test_system": "NRK cells", "test": "Uptake of fluorescent TG2 probes by NRK cells", "format": "cell-based, rat", "details": "HB230 1 μM", "summary_of_the_method": "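NRK cells were grown in DMEM. Media were replaced, and 1 μM probe was co-incubated for 90 min with α2M at varied levels (some Alexa 555 NHS-labelled), plus TRX as specified. Cells were washed in HBSS, fixed in 2% PFA, DAPI-stained and imaged by confocal microscopy. Puncta were counted with a circularity cutoff of 0.3 and a minimum size threshold, then normalized to cell number by DAPI.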"}, "wild-type MEFs": {"test_system": "wild-type MEFs", "test": "Internalization of HB230 and α2M by wild-type MEFs", "format": "cell-based, mouse", "details": "α2M 100 μg/mL, HB230 10 μM, exogenous TRX and betamethasone"}, "LRP-1 knock-out MEFs": {"test_system": "LRP-1 knock-out MEFs", "test": "Internalization of HB230 and α2M by LRP-1 knock-out MEFs", "format": "cell-based, mouse", "details": "α2M 100 μg/mL, HB230 10 μM, exogenous TRX and betamethasone"}, "[2]": {"molecular_target": "T2, TG2 derivative harboring the N-terminal and catalytic domains but lacking both β-barrel domains (Homo sapiens, UniProt P21980)", "T2 sequence (P21980 1-460)": "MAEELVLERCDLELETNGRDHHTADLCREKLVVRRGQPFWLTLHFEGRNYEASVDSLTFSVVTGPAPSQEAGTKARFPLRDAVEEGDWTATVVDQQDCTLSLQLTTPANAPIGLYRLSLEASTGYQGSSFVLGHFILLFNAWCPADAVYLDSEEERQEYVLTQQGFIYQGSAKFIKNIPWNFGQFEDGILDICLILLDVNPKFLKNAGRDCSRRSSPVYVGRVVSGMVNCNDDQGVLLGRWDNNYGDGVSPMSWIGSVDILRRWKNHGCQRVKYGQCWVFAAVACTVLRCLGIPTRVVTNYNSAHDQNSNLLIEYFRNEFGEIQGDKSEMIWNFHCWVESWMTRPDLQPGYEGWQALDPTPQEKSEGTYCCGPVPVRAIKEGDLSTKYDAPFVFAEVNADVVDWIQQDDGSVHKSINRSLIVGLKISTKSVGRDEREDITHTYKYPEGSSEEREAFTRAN", "test": "Kinetics of truncated TG2 lacking both β-barrel domains", "format": "biochemical", "details": "TG2 derivative lacking both β-barrel domains", "summary_of_the_method": "(§1)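 Truncated human TG2 constructs with N-terminal His tags (residues 1-586 lacking β2; residues 1-460 lacking β1 and β2) were expressed in Rosetta2 E. coli and purified by Ni, anion exchange and SEC. The assay was GDH-coupled: 200 mM MOPS pH 7.2, 5 mM CaCl2, 10 mM α-ketoglutarate, 18 U/mL GDH, 0.5 mM NADH and Ac-PQLPF-NH2. Reduced enzyme was at 1 μM final, ± Expi293F-expressed human α2M. NADH loss was read at 340 nm for 60 min at 25 °C. Rates came from linear slopes; triplicate.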"}, "[3]": {"molecular_target": "T3, TG2 derivative lacking the C-terminal β-barrel domain (Homo sapiens, UniProt P21980)", "T3 sequence (P21980 1-586)": "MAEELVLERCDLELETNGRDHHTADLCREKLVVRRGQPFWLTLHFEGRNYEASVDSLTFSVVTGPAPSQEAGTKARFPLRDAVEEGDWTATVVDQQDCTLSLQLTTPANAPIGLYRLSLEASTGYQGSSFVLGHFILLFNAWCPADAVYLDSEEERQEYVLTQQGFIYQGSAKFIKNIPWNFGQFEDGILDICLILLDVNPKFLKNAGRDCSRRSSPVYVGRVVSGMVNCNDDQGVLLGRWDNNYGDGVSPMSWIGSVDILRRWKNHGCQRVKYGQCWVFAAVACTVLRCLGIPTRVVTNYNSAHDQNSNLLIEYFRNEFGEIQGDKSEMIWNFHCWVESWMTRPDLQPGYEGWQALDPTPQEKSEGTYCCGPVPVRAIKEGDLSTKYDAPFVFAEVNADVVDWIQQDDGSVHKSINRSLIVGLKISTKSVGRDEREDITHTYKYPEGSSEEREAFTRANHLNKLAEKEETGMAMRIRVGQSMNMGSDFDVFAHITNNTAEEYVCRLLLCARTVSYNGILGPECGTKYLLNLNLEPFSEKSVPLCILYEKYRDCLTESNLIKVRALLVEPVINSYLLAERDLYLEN", "test": "Kinetics of truncated TG2 lacking the C-terminal β-barrel domain", "format": "biochemical", "details": "TG2 derivatives lacking the C-terminal β-barrel domain", "summary_of_the_method": "as §1"}}, "note": "“Also recorded” adds a separate entry of the source."}
{"substance": "α2M: ~800 kDa homotetrameric pan-protease inhibitor", "values": [{"measurement": "detection of α2M-TG2 interaction", "setting": "transglutaminase-2 (TG2)", "result": "unsuccessful"}, {"measurement": "inhibition of TG2 by α2M, mechanism", "setting": "human TG2", "result": "non-competitive inhibition mechanism of TG2 by α2M"}, {"measurement": "effect of α2M on cell surface 33mer", "setting": "[1]", "result": "enhanced upon addition of exogenous α2M; also recorded: the number of cells displaying gluten peptides on their surface increases"}, {"measurement": "α2M concentration up to which HB230 uptake increases (saturation)", "setting": "NRK cells; 90 min", "result": "~ 100 μg/mL"}, {"measurement": "effect of α2M on HB230 uptake", "setting": "NRK cells; α2M supplementation", "result": "strong dose-dependent increase in uptake of HB230; also recorded: predominantly appeared to affect the size and number of the larger puncta"}, {"measurement": "internalization by wild-type MEFs", "setting": "wild-type MEFs", "result": "readily internalize"}, {"measurement": "internalization by LRP-1 knock-out MEFs", "setting": "LRP-1 knock-out MEFs", "result": "markedly reduced uptake"}, {"measurement": "inhibition of truncated TG2 by α2M", "setting": "[2]", "result": "Inhibition was abolished"}, {"measurement": "inhibition of truncated TG2 by α2M", "setting": "[3]", "result": "Inhibition was abolished"}]}
